Results from ChEMBL document CHEMBL4382237, “Design, Synthesis, and Biological Evaluation of 2-Nitroimidazopyrazin-one/-es with Antitubercular and Antiparasitic Activity” (J Med Chem, 2018).
pIC50: −log10 of the molar value. In brackets after ≈: the same amount, converted by molar mass. Activity calls are given as the source filed them. No cut-off for these calls is given here.

Assays:
Entamoeba histolytica = assay: Antiparasitic activity against Entamoeba histolytica HM-1:IMSS trophozoites after 24 to 48 hrs by CellTiter-Glo luminescent cell viability assay; type: functional, organism-based; details: for pIC50: read-out: IC50; for IC50: read-out: pIC50 (converted)
Method in brief: (§1)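 Axenic trophozoites were kept in TYI-S-33 with penicillin (100 U/mL) and streptomycin (100 µg/mL) and harvested in log phase. 5000 parasites per well were exposed to a final 8-point two-fold series of 0.39–50 µM, from 10 mM DMSO stocks. Plates were incubated 24–48 h at 37 °C under anaerobic conditions. ATP luminescence viability was read in triplicate. Percent inhibition is given at the highest concentration tested.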

[1] = test system: Mycobacterium tuberculosis; assay: Antibacterial activity against non-replicating Mycobacterium tuberculosis H37Rv after 5 days under hypoxic condition by resazurin dye-based fluorescence assay; type: functional; details: 120 h
Method in brief: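 Same H37Rv inoculum (OD600 0.001, ~2 x 10^4 CFU/mL) in 7H9S with serially diluted compound. Plates held 5 days at 0.1% oxygen, then resazurin plus Tween-80 added.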

[2] = test system: Trypanosoma brucei brucei; assay: Antiparasitic activity against bloodstream form of Trypanosoma brucei brucei strain 427 assessed as inhibition of parasitic growth at 40 uM after 48 hrs by resazurin dye-based assay relative to control; type: functional; details: strain 427, 48 h, read-out: GI
Giardia intestinalis [3] = assay: Antiparasitic activity against Giardia lamblia WB trophozoites assessed as inhibition of parasitic growth at 50 uM after 24 to 48 hrs by CellTiter-Glo luminescent cell viability assay relative to control; type: functional; details: Giardia duodenalis, read-out: GI; method in brief: as §1
Giardia intestinalis [4] = assay: Antiparasitic activity against Giardia lamblia WB trophozoites after 24 to 48 hrs by CellTiter-Glo luminescent cell viability assay; details: Giardia duodenalis; for IC50: read-out: pIC50 (converted)
[5] = test system: Mycobacterium tuberculosis; assay: Antibacterial activity against Mycobacterium tuberculosis H37Rv after 5 days under normoxic condition by resazurin dye-based fluorescence assay; type: functional, organism-based
Method in brief: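 H37Rv grown in 7H9/ADC/glycerol/Tyloxapol to mid-exponential phase, diluted to OD600 0.001 (~2 x 10^4 CFU/mL) in 7H9S with serially diluted compound. Incubated 5 days at 37 °C, then resazurin and Tween-80 added. Fluorescence (ex 530/em 590 nm) read after 24 h, normalised to no-drug and no-bacteria wells.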

[6] = test system: Trypanosoma brucei brucei; assay: Antiparasitic activity against bloodstream form of Trypanosoma brucei brucei strain 427 after 48 hrs by resazurin dye-based assay; type: functional, organism-based; details: for pIC50 / IC50: strain 427, 48 h; for pIC50: read-out: IC50; for IC50: read-out: pIC50 (converted)
[7] = buffer, 24 h, 200 µM
[8] = buffer, pH 7.4, 24 h, 200 µM
physchem [9] = details: PBS, pH 7.4
[10] = test system: Mycobacterium tuberculosis; assay: Antibacterial activity against non-replicating Mycobacterium tuberculosis H37Rv assessed as inhibition of bacterial growth at 0.125 to 8 ug/ml after 5 days under hypoxic condition by resazurin dye-based fluorescence assay relative to control; type: functional
Staphylococcus aureus = assay: Antibacterial activity against methicillin-resistant Staphylococcus aureus ATCC […] by broth microdilution assay; type: functional
Escherichia coli = assay: Antibacterial activity against Escherichia coli ATCC 25922 by broth microdilution assay; type: functional
Method in brief: (§2)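 Broth microdilution run essentially per an earlier report. MIC taken as the lowest concentration with no visible growth. Replicates typically agreed within one 2-fold dilution. The median MIC is reported, with a range where the median fell between two tested concentrations.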

Klebsiella pneumoniae = assay: Antibacterial activity against Klebsiella pneumoniae 700603 by broth microdilution assay; type: functional; method in brief: as §2
Acinetobacter baumannii = assay: Antibacterial activity against Acinetobacter baumannii ATCC 19606 by broth microdilution assay; type: functional; details: ATCC 19606 = CIP 70.34 = JCM 6841; method in brief: as §2
Pseudomonas aeruginosa = assay: Antibacterial activity against Pseudomonas aeruginosa ATCC 27853 by broth microdilution assay; type: functional; method in brief: as §2
Candida albicans = assay: Antifungal activity against Candida albicans ATCC 90028 by broth microdilution assay; type: functional; method in brief: as §2
Cryptococcus neoformans = assay: Antifungal activity against Cryptococcus neoformans H99 ATCC […] broth microdilution assay; type: functional; details: var. grubii H99 ATCC 208821; method in brief: as §2
HEK293 = assay: Cytotoxicity against HEK293 cells after 24 hrs by resazurin dye-based fluorescence assay; type: cell-based; details: human, hek293, 24 h
Method in brief: (§3)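 HEK293 (3000/well) and HepG2 (5000/well) were grown 24 h in DMEM with 10% FBS at 37 °C, 5% CO2. Cells were then exposed 24 h to a dilution series up to 100 µM (0.5% DMSO). 5 µM resazurin was added for 2 h, read at ex 560/em 590. 1% Triton X-100 served as lysis control. CC50 was derived from the curves.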

HepG2 = assay: Cytotoxicity against human HepG2 cells after 24 hrs by resazurin dye-based fluorescence assay; type: cell-based; details: hepg2, 24 h; method in brief: as §3
physchem [11] = details: water
Clostridioides difficile = assay: Antibacterial activity against Clostridium difficile 630 ATCC BAA-1382 by broth microdilution assay; type: functional; method in brief: as §2
[12] = Metabolic stability in human liver microsomes assessed as parent compound remaining at 3 uM after 2 hrs by LC-MS/MS analysis
[13] = Metabolic stability in CD-1 mouse liver microsomes assessed as parent compound remaining at 3 uM after 2 hrs by LC-MS/MS analysis
[14] = Metabolic stability in human plasma assessed as parent compound remaining at 3 uM after 2 hrs by LC-MS/MS analysis
[15] = Metabolic stability in CD-1 mouse plasma assessed as parent compound remaining at 3 uM after 2 hrs by LC-MS/MS analysis
[16] = Protein binding in human plasma at 5 uM after 30 mins by LC-MS/MS analysis based ultrafiltration method; details: 0.5 h
[17] = Apparent permeability across apical to basolateral side in human Caco2 cells at 2 uM after 2 hrs by lucifer yellow dye-based LC-MS/MS analysis; details: caco-2, 2 h
[18] = Apparent permeability across basolateral to apical side in human Caco2 cells at 2 uM after 2 hrs by lucifer yellow dye-based LC-MS/MS analysis; details: caco-2, 2 h
[19] = Apparent permeability across apical to basolateral side in human Caco2 cells assessed as mean drug recovery at 2 uM after 2 hrs by lucifer yellow dye-based LC-MS/MS analysis; details: caco-2, 2 h
[20] = Apparent permeability across basolateral to apical side in human Caco2 cells assessed as mean drug recovery at 2 uM after 2 hrs by lucifer yellow dye-based LC-MS/MS analysis; details: Caco-2
Giardia intestinalis [21] = assay: Antiparasitic activity against Giardia lamblia WB trophozoites after 24 to 48 hrs by CellTiter-Glo luminescent cell viability assay; details: Giardia duodenalis
[22] = test system: Mycobacterium tuberculosis; assay: Antibacterial activity against non-replicating Mycobacterium tuberculosis H37Rv assessed as inhibition of bacterial growth at 0.06 to 16 ug/ml after 5 days under hypoxic condition by resazurin dye-based fluorescence assay relative to control; type: functional; details: at 0.06 to 16 µg/mL

## Cc1cn2cc([N+](=O)[O-])nc2c(OCCO)n1
Entamoeba histolytica
  pIC50: < 4.30
  IC50: > 50.1 µM
[1]
  MIC: > 32 µg/mL
[2]
  inhibition of growth at 40 µM: 56%
Giardia intestinalis [3]
  inhibition of growth at 50 µM: 80%

## Cc1ccc(Cn2c(C)c(C)n3cc([N+](=O)[O-])nc3c2=O)cc1
Giardia intestinalis [4]
  pIC50: 5.28
  IC50: 5.01 µM
Entamoeba histolytica
  pIC50: 4.48
  IC50: 31.6 µM
[5]
  MIC: 2 µg/mL (≈ 6.4 µM)
[1]
  MIC: 4 µg/mL (≈ 12.8 µM)
[6]
  pIC50: 6.60
  IC50: 0.251 µM
[7]
  log(Kinetic_solubility): < -5
[8]
  log(Kinetic_solubility): < -5
Physchem [9]
  solubility kinetic at 24 h, 200 µM: < 10 µM

## Cc1cccc(Cn2ccn3cc([N+](=O)[O-])nc3c2=O)c1
Giardia intestinalis [4]
  pIC50: 5.05
  IC50: 10 µM
[5]
  MIC: 0.06 µg/mL (≈ 0.211 µM)
[10]
  growth inhibition (GI): 70 - 90%
[6]
  pIC50: 5.27
  IC50: 5.01 µM
Staphylococcus aureus
  MIC: > 32 µg/mL
Escherichia coli
  MIC: > 32 µg/mL
Klebsiella pneumoniae
  MIC: > 32 µg/mL
Acinetobacter baumannii
  MIC: > 32 µg/mL
Pseudomonas aeruginosa
  MIC: > 32 µg/mL
Candida albicans
  MIC: > 32 µg/mL
Cryptococcus neoformans
  MIC: > 32 µg/mL
HEK293
  CC50: > 100 µM
HepG2
  CC50: > 100 µM

## CC(=O)OCCn1c(-c2ccccc2)cn2cc([N+](=O)[O-])nc2c1=O
Giardia intestinalis [4]
  pIC50: 4.96
  IC50: 10 µM
Entamoeba histolytica
  pIC50: 4.47
  IC50: 31.6 µM
[1]
  MIC: > 32 µg/mL
[6]
  pIC50: 6.07
  IC50: 0.794 µM
[7]
  log(Kinetic_solubility): > -4
[8]
  log(Kinetic_solubility): > -4
Physchem [11]
  solubility kinetic at 24 h, 200 µM: > 100 µM
Physchem [9]
  solubility kinetic at 24 h, 200 µM: > 100 µM

## O=c1c2nc([N+](=O)[O-])cn2ccn1Cc1ccc(OC(F)(F)F)cc1
Clostridioides difficile
  MIC: > 64 µg/mL
[12]
  Stability: > 99%
[13]
  Stability: > 99%
[14]
  Stability: > 99%
[15]
  Stability: > 99%
[16]
  PPB: 98%
[17]
  Papp: 25 ×10⁻⁶ cm/s
[18]
  Papp: 22 ×10⁻⁶ cm/s
[19]
  Drug recovery: 83%
[20]
  recovery at 2 h, 2 µM: 97%

## O=c1c2nccn2ccn1Cc1ccccc1
Entamoeba histolytica
  Activity: inactive
[6]
  Activity: inactive
Giardia intestinalis [21]
  Activity: inactive

## C[C@H]1O[C@@H](O[C@H]2[C@@H](O)C[C@H](O[C@H]3[C@@H](O)C[C@H](O[C@H]4CC[C@@]5(C)[C@H](CC[C@@H]6[C@@H]5C[C@@H](O)[C@]5(C)[C@@H](C7=CC(=O)OC7)CC[C@]65O)C4)O[C@@H]3C)O[C@@H]2C)C[C@H](O)[C@@H]1O [DIGOXIN]
[19]
  Drug recovery: < 72%
[20]
  recovery at 2 h, 2 µM: 88%

## O=c1c2nc([N+](=O)[O-])cn2ccn1Cc1cccc(C(F)(F)F)c1
Giardia intestinalis [4]
  pIC50: 5.15
  IC50: 7.94 µM
[5]
  MIC: 0.06 µg/mL (≈ 0.177 µM)
[22]
  growth inhibition (GI): 70 - 90%
[6]
  pIC50: 5.28
  IC50: 5.01 µM
Staphylococcus aureus
  MIC: > 32 µg/mL
Escherichia coli
  MIC: > 32 µg/mL
Klebsiella pneumoniae
  MIC: > 32 µg/mL
Acinetobacter baumannii
  MIC: > 32 µg/mL
Pseudomonas aeruginosa
  MIC: > 32 µg/mL
Candida albicans
  MIC: > 32 µg/mL
Cryptococcus neoformans
  MIC: > 32 µg/mL
HEK293
  CC50: > 100 µM
HepG2
  CC50: > 100 µM
Physchem [11]
  solubility kinetic at 24 h, 200 µM: < 5 µM
Physchem [9]
  solubility kinetic at 24 h, 200 µM: < 5 µM
